Data on five compounds can be found in ChEMBL document CHEMBL2390926, “Identification of novel FLT3 kinase inhibitors” (Eur J Med Chem, 2013).

Assay [1] in a line: Cytotoxicity against mouse BA/F3 cells transfected with FLT3-ITD after 24 hrs by plate reader analysis in presence of IL3. Conditions: BaF3, 24 h.
Assay [2] has as its target Fibroblast growth factor receptor 3 (Homo sapiens) (UniProt P22607). The assay can be described thus: Inhibition of FGFR3 (unknown origin) transfected in mouse Ba/F3 cells at 1 uM after 24 hrs. Conditions: BaF3. Format: cell-based. The gist of the method: (§1)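 Kinase specificity panel: each Ba/F3 line transformed with one of 24 tyrosine kinases depends on that kinase to grow. Cells were given compound at 1 or 5 µM for 24 h, with DMSO as comparator. Percentage growth was read by ATP-lite luminescence and reported as mean ± SEM.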

Assay [3] concerns HEL. The assay can be described thus: Cytotoxicity against human HEL cells after 72 hrs by plate reader analysis. Format: functional, cell-based.
Assay [4] can be described thus: Cytotoxicity against mouse BA/F3 cells transfected with FLT3-ITD after 24 hrs by plate reader analysis. The following applies: BaF3, 24 h.
For assay [5], the target named is Tyrosine-protein kinase SYK (Homo sapiens) (UniProt P43405). The assay can be described thus: Inhibition of SYK (unknown origin) transfected in mouse Ba/F3 cells at 1 uM after 24 hrs. The format is cell-based. Conditions: BaF3.
The target of assay [6] is T1, Receptor-type tyrosine-protein kinase FLT3 (Mus musculus) (UniProt Q00342).
T1 sequence (whole entry): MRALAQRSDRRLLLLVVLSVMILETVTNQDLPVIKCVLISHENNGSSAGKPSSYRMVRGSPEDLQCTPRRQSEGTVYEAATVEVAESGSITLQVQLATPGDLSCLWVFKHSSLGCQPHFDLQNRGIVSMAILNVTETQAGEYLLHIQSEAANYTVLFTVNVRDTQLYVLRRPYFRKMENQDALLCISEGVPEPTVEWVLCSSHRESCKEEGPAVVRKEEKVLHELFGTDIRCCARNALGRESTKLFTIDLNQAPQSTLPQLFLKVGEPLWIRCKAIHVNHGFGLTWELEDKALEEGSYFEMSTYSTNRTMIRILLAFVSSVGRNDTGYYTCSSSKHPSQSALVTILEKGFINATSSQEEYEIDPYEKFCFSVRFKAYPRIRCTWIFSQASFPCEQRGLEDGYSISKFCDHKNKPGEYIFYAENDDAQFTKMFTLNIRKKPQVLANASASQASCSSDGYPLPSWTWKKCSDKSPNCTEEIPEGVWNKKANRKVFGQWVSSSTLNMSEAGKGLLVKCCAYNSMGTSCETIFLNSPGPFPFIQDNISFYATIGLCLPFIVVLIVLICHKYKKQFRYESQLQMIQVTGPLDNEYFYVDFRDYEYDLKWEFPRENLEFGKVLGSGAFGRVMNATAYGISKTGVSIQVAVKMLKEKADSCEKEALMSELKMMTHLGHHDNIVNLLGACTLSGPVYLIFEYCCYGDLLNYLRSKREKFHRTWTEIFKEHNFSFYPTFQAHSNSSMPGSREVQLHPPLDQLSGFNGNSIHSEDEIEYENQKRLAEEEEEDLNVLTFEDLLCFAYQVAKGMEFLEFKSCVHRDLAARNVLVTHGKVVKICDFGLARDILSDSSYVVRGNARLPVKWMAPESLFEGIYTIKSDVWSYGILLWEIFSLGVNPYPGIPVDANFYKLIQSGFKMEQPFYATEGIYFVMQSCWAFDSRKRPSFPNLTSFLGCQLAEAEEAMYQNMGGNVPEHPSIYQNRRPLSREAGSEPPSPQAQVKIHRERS
The assay can be described thus: Inhibition of FLT3 phosphorylation in mouse Ba/F3 cells transfected with FLT3-ITD cells at 500 nM after 90 mins by Western blot analysis. Format: cell-based. The following applies: BaF3. In a few lines: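 Ba/F3-FLT3-ITD cells were treated for 90 min with increasing doses. They were lysed in buffer with 1 mM NaVO4 and protease inhibitors, then reduced and run on Bis-Tris 4–12% gels for Western blot. Phospho-FLT3 and phospho-STAT5 were detected, with total FLT3 and STAT5 as loading controls.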

In assay [7] the target is Tyrosine-protein kinase Yes (Homo sapiens) (UniProt P07947). The assay can be described thus: Inhibition of YES (unknown origin) transfected in mouse Ba/F3 cells at 1 uM after 24 hrs. The format is cell-based. Conditions: BaF3.
Assay [8] deals with T2, Ephrin type-A receptor 1 (Homo sapiens) (UniProt P21709).
T2 sequence (whole entry): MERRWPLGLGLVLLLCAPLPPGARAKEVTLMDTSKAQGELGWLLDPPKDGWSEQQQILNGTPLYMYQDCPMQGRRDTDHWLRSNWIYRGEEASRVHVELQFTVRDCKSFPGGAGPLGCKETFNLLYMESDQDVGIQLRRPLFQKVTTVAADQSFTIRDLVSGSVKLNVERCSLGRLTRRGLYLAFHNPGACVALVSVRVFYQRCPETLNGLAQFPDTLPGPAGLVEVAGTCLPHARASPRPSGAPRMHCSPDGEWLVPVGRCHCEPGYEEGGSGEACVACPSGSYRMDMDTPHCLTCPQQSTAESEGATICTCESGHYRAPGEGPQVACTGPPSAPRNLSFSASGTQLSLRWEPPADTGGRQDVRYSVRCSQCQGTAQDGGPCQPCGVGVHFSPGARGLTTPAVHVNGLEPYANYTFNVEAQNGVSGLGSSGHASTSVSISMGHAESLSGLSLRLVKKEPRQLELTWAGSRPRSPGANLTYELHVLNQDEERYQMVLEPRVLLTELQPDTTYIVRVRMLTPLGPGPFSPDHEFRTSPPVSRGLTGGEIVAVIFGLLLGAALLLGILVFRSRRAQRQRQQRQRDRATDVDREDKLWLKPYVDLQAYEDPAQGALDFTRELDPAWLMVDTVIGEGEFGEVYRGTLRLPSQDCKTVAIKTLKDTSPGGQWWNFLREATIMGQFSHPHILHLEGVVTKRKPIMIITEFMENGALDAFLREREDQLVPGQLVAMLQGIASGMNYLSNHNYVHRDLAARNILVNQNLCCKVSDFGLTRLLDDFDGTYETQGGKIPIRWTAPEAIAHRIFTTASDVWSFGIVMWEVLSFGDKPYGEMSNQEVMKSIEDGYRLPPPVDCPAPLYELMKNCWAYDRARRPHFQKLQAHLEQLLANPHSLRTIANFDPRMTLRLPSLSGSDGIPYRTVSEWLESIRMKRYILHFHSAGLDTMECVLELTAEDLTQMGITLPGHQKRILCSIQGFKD
The assay can be described thus: Inhibition of EPHA1 (unknown origin) transfected in mouse Ba/F3 cells at 1 uM after 24 hrs. Format: cell-based. The following applies: BaF3. The gist of the method: as §1

In assay [9] the target is Vascular endothelial growth factor receptor 3 (Homo sapiens) (UniProt P35916). The assay can be described thus: Inhibition of FLT4 (unknown origin) transfected in mouse Ba/F3 cells at 1 uM after 24 hrs. The format is cell-based. Conditions: BaF3. The gist of the method: as §1
Chain of Vascular endothelial growth factor receptor 3 (Homo sapiens) (P35916 whole entry): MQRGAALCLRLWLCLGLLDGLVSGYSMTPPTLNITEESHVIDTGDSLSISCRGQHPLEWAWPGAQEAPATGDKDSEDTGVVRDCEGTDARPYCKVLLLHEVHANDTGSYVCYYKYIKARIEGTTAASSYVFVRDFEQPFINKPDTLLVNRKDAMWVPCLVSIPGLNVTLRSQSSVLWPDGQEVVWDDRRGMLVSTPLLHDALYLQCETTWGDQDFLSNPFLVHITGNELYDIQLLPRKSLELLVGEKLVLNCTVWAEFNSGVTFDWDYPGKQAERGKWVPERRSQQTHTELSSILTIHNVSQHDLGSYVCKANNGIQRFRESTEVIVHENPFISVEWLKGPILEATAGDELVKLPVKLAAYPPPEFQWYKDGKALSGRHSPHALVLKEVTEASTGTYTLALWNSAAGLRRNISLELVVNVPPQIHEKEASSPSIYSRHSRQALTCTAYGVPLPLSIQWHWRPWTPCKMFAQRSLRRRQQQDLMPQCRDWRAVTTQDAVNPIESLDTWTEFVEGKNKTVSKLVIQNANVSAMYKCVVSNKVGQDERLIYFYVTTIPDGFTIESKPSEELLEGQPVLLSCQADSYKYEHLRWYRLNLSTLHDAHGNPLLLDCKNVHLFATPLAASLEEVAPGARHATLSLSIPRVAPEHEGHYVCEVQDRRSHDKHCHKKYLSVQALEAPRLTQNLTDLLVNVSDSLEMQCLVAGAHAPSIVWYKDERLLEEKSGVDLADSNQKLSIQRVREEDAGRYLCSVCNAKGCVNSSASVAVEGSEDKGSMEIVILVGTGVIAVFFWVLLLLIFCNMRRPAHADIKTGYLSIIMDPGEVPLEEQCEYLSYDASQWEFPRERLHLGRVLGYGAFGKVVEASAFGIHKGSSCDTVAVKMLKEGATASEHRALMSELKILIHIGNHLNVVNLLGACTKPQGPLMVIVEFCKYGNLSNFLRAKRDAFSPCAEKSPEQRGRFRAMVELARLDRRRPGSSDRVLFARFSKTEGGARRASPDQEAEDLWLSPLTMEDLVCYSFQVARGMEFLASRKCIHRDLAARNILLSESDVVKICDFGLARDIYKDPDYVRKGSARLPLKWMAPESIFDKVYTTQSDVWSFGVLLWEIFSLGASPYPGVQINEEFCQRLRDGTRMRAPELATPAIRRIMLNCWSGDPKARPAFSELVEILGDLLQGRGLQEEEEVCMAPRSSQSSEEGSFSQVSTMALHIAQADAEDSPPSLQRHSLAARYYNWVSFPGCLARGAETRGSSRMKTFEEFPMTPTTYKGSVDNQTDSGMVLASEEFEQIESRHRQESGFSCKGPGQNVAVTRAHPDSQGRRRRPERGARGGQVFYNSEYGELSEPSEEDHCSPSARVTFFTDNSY
The target in assay [10] is Ephrin type-A receptor 5 (Homo sapiens) (UniProt P54756). The assay can be described thus: Inhibition of EPHA5 (unknown origin) transfected in mouse Ba/F3 cells at 1 uM after 24 hrs. Conditions: BaF3. The format is cell-based. In a few lines:
as §1

In assay [11] the target is Receptor tyrosine-protein kinase erbB-2 (Homo sapiens) (UniProt P04626). The assay can be described thus: Inhibition of ERBB2 (unknown origin) transfected in mouse Ba/F3 cells at 1 uM after 24 hrs. Format: cell-based. The following applies: BaF3. In a few lines:
as §1

Assay [12] has as its target Insulin-like growth factor 1 receptor (Homo sapiens) (UniProt P08069). The assay can be described thus: Inhibition of IGF1R (unknown origin) transfected in mouse Ba/F3 cells at 1 uM after 24 hrs. The following applies: BaF3. Format: cell-based. In a few lines:
as §1

Active and inactive are the calls of the source. No cut-off for these calls is given here.

Chain of Ephrin type-A receptor 5 (Homo sapiens) (P54756 whole entry): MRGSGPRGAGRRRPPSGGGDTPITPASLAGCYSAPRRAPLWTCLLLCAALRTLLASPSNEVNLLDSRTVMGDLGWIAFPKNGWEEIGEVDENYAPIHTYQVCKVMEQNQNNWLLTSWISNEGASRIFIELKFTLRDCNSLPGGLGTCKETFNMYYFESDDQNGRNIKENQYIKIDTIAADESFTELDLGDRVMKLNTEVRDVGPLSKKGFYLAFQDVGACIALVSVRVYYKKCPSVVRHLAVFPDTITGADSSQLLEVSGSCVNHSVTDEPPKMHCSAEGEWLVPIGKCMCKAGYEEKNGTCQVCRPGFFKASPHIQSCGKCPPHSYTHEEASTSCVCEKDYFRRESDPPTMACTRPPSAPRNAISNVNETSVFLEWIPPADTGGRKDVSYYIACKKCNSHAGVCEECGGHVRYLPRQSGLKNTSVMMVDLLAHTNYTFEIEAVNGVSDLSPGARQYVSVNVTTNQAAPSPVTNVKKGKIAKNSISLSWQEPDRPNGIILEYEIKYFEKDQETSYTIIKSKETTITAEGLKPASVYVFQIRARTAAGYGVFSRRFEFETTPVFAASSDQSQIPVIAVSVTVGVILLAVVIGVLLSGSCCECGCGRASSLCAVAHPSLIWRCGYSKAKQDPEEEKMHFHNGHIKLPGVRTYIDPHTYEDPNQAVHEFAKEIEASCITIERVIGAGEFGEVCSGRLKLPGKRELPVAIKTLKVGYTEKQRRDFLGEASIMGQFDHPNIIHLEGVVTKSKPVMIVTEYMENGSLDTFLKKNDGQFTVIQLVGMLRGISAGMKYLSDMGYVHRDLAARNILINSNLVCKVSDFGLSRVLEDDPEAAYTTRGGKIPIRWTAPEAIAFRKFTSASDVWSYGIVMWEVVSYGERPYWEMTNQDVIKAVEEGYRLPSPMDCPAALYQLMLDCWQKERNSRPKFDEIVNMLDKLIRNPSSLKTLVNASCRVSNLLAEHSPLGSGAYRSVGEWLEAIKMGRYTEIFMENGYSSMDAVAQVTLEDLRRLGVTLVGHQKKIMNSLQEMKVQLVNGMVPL
Chain of Receptor tyrosine-protein kinase erbB-2 (Homo sapiens) (P04626 whole entry): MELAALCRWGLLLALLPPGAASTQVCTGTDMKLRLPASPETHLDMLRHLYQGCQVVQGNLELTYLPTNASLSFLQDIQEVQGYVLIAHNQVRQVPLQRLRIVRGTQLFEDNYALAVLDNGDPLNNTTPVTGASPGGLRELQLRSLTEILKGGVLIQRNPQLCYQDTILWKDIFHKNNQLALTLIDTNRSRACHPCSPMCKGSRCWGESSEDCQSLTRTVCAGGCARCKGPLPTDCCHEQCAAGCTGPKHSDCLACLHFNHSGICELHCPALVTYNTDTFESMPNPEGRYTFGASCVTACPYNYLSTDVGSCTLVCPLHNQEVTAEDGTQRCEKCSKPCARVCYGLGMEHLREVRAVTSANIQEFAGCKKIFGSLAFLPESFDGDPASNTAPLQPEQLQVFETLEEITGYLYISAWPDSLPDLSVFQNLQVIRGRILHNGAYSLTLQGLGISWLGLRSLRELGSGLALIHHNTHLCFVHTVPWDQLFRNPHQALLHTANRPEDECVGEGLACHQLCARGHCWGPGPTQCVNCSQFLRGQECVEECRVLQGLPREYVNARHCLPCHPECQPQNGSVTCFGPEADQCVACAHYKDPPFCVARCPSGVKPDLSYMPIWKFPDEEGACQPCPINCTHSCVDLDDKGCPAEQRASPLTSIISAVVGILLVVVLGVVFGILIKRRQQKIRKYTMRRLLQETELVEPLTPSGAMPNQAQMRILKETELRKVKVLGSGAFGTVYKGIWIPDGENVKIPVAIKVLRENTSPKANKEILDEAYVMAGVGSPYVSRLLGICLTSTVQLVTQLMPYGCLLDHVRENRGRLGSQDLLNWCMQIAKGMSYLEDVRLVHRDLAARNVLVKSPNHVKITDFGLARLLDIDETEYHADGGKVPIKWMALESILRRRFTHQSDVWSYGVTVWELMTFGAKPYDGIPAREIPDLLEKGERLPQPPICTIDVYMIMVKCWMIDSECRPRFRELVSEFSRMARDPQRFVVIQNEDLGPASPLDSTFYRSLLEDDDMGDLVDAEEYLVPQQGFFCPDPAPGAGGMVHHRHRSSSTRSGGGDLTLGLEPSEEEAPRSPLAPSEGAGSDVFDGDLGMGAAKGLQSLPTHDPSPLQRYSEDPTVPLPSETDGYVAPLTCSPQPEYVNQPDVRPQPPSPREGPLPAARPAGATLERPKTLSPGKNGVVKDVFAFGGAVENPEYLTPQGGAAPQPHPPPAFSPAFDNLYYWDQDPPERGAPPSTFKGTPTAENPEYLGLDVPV
Chain of Insulin-like growth factor 1 receptor (Homo sapiens) (P08069 31-736 limits assumed): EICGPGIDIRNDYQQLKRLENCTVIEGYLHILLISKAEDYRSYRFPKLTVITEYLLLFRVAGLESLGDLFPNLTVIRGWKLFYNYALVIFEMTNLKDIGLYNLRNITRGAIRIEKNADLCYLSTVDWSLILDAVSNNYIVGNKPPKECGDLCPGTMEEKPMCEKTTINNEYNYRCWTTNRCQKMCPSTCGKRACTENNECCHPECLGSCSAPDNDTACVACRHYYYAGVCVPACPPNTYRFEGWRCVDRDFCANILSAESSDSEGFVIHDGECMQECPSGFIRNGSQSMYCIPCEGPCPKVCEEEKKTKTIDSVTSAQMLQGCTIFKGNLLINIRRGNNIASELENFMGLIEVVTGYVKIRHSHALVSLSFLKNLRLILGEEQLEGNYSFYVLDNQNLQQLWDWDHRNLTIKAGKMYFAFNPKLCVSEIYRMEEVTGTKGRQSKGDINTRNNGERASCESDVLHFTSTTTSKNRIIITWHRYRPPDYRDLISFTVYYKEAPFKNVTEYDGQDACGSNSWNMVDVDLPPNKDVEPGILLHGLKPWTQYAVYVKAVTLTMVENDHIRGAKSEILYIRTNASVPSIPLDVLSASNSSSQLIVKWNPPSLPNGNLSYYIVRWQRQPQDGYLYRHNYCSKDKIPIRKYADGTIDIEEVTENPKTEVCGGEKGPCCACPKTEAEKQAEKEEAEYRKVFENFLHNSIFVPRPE
Chain of Insulin-like growth factor 1 receptor (Homo sapiens) (P08069 741-1367 limits assumed): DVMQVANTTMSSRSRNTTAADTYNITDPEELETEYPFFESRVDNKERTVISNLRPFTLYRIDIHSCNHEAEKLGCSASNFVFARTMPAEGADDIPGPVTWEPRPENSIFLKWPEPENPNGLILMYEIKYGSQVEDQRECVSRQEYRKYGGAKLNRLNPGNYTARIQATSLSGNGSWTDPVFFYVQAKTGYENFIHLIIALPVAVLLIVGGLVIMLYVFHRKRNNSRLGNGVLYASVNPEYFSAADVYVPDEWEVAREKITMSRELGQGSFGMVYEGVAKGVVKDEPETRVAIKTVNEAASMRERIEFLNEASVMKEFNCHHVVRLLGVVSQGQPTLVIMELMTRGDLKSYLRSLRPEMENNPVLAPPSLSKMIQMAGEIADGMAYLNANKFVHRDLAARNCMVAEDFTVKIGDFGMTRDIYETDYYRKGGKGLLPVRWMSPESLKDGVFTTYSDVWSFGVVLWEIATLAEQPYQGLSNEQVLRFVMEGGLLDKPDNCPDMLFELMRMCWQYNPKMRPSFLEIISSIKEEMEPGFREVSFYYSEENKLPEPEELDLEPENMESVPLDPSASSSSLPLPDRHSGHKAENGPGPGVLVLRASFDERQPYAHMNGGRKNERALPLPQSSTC

In the case of `Cc1cccc(C(=O)Nc2cc(-c3ccc(F)cc3)n[nH]2)c1`, the 50% effective concentration (EC50) in [1] turned out to be 21 µM; in assay [3], 62 µM; in [4], 0.296 µM. For the same compound, the inhibition result in [2], in assay [5], in assay [7], in assay [8], in assay [9] and in [10] was “inactive” throughout. Moreover, the inhibition result in [11] and in [12] was “inactive” each time. Moreover, the inhibition entry in [6] was “Active”.
Take `Cc1ccc(-c2cc(NC(=O)c3ccc(F)cc3)[nH]n2)cc1`: the EC50 in assay [1] was 23 µM; in [3] it was 1000 µM; in assay [4], 0.138 µM. Also, the inhibition result in [2], in assay [5], in assay [7], in assay [8], in assay [9] and in assay [10] was “inactive” each time. Besides, the inhibition result in assay [11] and in assay [12] was “inactive” throughout. Further, the inhibition result in [6] was “Active”.
In the case of `Cc1ccc(-n2cnc3cc(Nc4nnc(C)c5ccccc45)ccc32)cc1`, the 50% effective concentration (EC50) amounted to 19 µM in assay [1], 14 µM in [3] and 0.717 µM in [4]. Besides, the inhibition entry in assay [6] is “Active”.
With `Fc1ccc(-c2n[nH]cc2-c2ccncc2)cc1Cl`, the 50% effective concentration (EC50) in [1] was 16 µM; in assay [3], 1000 µM; in assay [4], 0.405 µM. For the same compound, in [6], the inhibition result was “Active”.
With `COc1ccc(C(=O)Nc2cc(-c3ccccc3)[nH]n2)cc1`, the results for the EC50 in assay [1], in assay [3] and in assay [4] were 18 µM, 47 µM and 0.036 µM, respectively. The inhibition entry in assay [2], in assay [5], in assay [7], in [8], in assay [9] and in assay [10] was “inactive” throughout. For the same compound, the inhibition result in [11] and in [12] was “inactive” each time.
